Reference: ChEMBL document CHEMBL4308898, “Synthesis and biological evaluation of arylpiperazine derivatives as potential anti-prostate cancer agents” (Bioorg Med Chem, 2019)
The source made the active and inactive calls. The rule behind the calls is not given here.

Experiments:
[1] = biological target: T1, Androgen receptor (Homo sapiens) (UniProt P10275); conditions: at 10 µM
T1 sequence (whole entry): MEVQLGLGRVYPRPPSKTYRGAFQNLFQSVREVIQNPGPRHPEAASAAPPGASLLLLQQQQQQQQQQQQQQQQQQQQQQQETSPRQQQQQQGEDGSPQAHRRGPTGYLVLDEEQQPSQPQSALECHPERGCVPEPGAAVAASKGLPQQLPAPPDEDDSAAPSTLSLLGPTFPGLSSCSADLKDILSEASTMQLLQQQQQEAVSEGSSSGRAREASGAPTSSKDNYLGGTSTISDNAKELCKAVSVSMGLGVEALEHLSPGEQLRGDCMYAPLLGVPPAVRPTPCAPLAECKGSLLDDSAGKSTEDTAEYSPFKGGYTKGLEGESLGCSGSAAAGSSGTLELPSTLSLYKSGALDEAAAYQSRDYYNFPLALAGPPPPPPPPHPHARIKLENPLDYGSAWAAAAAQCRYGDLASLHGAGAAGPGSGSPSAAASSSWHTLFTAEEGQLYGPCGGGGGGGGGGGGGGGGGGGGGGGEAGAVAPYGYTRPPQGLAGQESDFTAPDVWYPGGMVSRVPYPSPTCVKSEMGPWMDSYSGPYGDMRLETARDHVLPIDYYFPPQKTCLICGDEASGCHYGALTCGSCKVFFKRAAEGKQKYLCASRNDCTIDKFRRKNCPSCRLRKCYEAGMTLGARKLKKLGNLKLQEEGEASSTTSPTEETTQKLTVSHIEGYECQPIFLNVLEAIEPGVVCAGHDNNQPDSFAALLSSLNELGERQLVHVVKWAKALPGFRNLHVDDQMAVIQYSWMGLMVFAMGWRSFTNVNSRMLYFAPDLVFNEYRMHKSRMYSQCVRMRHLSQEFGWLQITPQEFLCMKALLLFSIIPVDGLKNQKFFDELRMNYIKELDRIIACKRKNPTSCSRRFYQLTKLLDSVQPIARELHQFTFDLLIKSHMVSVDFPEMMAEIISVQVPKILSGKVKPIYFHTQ

LNCaP = test: Antiproliferative activity against human LNCAP cells after 24 hrs by CCK-8 assay; format: functional, cell-based
Procedure, shortened: (§1)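 Media with 10% FBS plus penicillin/streptomycin: RPMI1640 (DU145), F12 (LNCaP), DMEM (PC-3). Log-phase cells seeded at 1 × 10^5 cells/mL and grown 24 h at 37 °C, 5% CO2, then given various compound concentrations for 24 h. CCK-8 added for 1 h, absorbance read at 450 nm. Inhibition = (1 − OD treated/OD control) × 100%. IC50 from linear regression; three independent experiments.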

RWPE-1 = test: Antiproliferative activity against human RWPE1 cells after 24 hrs by CCK-8 assay; format: cell-based; conditions: RWPE-1, 24 h
Procedure, shortened: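 RWPE-1 grown in DMEM with 10% FBS, penicillin 100 U/mL and streptomycin 0.1 mg/mL at 37 °C, 5% CO2. Log-phase cells seeded at 1 × 10^5 cells/mL, cultured 24 h, then exposed to various compound concentrations for 24 h. CCK-8 added, 1 h at 37 °C, absorbance read at 450 nm. Inhibition = (1 − OD treated/OD control) × 100%. IC50 by linear regression of concentration-response curves. Three independent experiments.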

PC-3 = test: Antiproliferative activity against human PC3 cells after 24 hrs by CCK-8 assay; format: functional, cell-based; conditions: PC-3, 24 h
Procedure, shortened: as §1

DU-145 = test: Antiproliferative activity against human DU145 cells after 24 hrs by CCK-8 assay; format: functional, cell-based; conditions: DU-145, 24 h
Procedure, shortened: as §1

Androgen receptor = biological target: T2, Androgen receptor (Rattus norvegicus, UniProt P15207); test: Displacement of fluormone-AL Green from His-tagged/GST-fused recombinant rat androgen receptor LBD expressed in insect cells measured after 4 hrs by fluorescence polarization assay
T2 sequence (P15207 whole entry): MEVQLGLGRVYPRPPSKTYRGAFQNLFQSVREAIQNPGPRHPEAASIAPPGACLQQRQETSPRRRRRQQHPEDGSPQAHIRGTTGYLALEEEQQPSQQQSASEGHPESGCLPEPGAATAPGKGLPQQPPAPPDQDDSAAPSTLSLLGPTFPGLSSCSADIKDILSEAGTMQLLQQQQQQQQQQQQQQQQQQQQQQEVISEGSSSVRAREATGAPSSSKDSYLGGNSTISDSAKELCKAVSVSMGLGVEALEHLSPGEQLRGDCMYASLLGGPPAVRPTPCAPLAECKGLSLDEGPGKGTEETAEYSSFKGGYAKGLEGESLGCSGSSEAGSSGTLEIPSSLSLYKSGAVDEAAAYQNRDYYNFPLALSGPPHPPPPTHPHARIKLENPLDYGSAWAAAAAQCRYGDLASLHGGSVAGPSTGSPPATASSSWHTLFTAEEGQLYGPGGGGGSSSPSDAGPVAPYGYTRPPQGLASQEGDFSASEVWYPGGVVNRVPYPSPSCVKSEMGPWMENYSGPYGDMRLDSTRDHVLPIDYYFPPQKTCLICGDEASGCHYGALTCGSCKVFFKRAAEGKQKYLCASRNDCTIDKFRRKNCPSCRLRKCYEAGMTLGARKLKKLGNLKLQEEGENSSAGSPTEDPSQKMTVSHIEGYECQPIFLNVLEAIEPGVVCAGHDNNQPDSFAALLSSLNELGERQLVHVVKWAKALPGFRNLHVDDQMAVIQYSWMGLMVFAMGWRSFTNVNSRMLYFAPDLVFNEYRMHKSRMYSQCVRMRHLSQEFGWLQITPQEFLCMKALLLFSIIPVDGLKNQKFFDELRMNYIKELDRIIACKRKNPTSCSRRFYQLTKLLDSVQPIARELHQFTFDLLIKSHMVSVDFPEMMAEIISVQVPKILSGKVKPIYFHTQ

SMILES | inhibition [1] | IC50 (LNCaP) | IC50 (RWPE-1) | IC50 (PC-3) | IC50 (DU-145) | IC50 (Androgen receptor)
N#Cc1ccccc1OCCc1ccc(CN2CCN(c3ccccc3)CC2)cc1 | 32.1% | > 50 µM | > 50 µM | > 50 µM | 2.51 µM | 
Cc1ccc(OCCc2ccc(CN3CCN(c4ccccc4)CC3)cc2)cc1 | 54.7% | 5.62 µM | > 50 µM | 1.47 µM | 10.1 µM | 3.66 µM
c1ccc(N2CCN(Cc3ccc(CCOc4ccc5c(c4)CCCC5)cc3)CC2)cc1 |  | > 50 µM | > 50 µM | > 50 µM | 40.4 µM | 
N#Cc1ccc(OCCc2ccc(CN3CCN(c4ccccc4)CC3)cc2)cc1 | 47.2% | 43.6 µM | > 50 µM | 1.05 µM | 46.2 µM | 4.22 µM
Fc1ccc(OCCc2ccc(CN3CCN(c4ccccc4)CC3)cc2)cc1 | 35.1% | 7.83 µM | 4.62 µM | 5.7 µM | 6.86 µM | 
c1ccc(N2CCN(Cc3ccc(CCOc4cccc5ccccc45)cc3)CC2)cc1 | 32.5% | 8.92 µM | 12.2 µM | 4.72 µM | 16 µM | 
FC(F)(F)c1ccc(OCCc2ccc(CN3CCN(c4ccccc4)CC3)cc2)cc1 | 48.2% | 8.76 µM | 13.2 µM | 4.96 µM | 4.81 µM | 4.03 µM
Brc1ccccc1OCCc1ccc(CN2CCN(c3ccccc3)CC2)cc1 |  | 41.9 µM | > 50 µM | > 50 µM | 11.6 µM | 
O=[N+]([O-])c1ccc(OCCc2ccc(CN3CCN(c4ccccc4)CC3)cc2)cc1 | 50.1% | 8.51 µM | 3.87 µM | 9.23 µM | 8.74 µM | 3.82 µM
FC(F)(F)c1ccccc1OCCc1ccc(CN2CCN(c3ccccc3)CC2)cc1 |  | 32.2 µM | > 50 µM | > 50 µM | 9.43 µM | 
Brc1ccc(OCCc2ccc(CN3CCN(c4ccccc4)CC3)cc2)cc1 |  | 13.5 µM | 15.7 µM | 6.69 µM | 10.1 µM | 
c1ccc(OCCc2ccc(CN3CCN(c4ccccc4)CC3)cc2)cc1 | 40.6% | 6.67 µM | > 50 µM | 8.2 µM | 9.82 µM | 
CC(C)(C)NC(=O)[C@H]1CC[C@H]2[C@@H]3CC[C@H]4NC(=O)C=C[C@]4(C)[C@H]3CC[C@]12C [FINASTERIDE] |  | 13.5 µM |  |  | 14.5 µM | 
c1ccc(N2CCN(Cc3ccc(CCOc4cccc5c4CCCC5)cc3)CC2)cc1 |  | 19.3 µM | 27.8 µM | 17.7 µM | 12.2 µM | 
CC(C)(C)c1ccc(OCCc2ccc(CN3CCN(c4ccccc4)CC3)cc2)cc1 |  | 17.9 µM | 21.1 µM | 4.86 µM | 28 µM | 
Clc1cc(Cl)cc(OCCc2ccc(CN3CCN(c4ccccc4)CC3)cc2)c1 |  | 19.4 µM | 47.2 µM | 10.1 µM | 13.2 µM | 
COc1ccc(OCCc2ccc(CN3CCN(c4ccccc4)CC3)cc2)cc1 | 67.1% | 7.46 µM | > 50 µM | 8.95 µM | 9.79 µM | 1.15 µM
CC(C)c1ccc(OCCc2ccc(CN3CCN(c4ccccc4)CC3)cc2)cc1 | 40.2% | > 50 µM | > 50 µM | > 50 µM | 6.4 µM | 
Clc1ccc(OCCc2ccc(CN3CCN(c4ccccc4)CC3)cc2)cc1 | 32.4% | 8.64 µM | 4.76 µM | 3.59 µM | 9.2 µM | 
Clc1ccc(OCCc2ccc(CN3CCN(c4ccccc4)CC3)cc2)cc1Cl | 41.1% | 19.8 µM | > 50 µM | 23 µM | 5.36 µM | 
COc1ccccc1OCCc1ccc(CN2CCN(c3ccccc3)CC2)cc1 |  | > 50 µM | > 50 µM | > 50 µM | > 50 µM | 
Cc1cc(C)cc(OCCc2ccc(CN3CCN(c4ccccc4)CC3)cc2)c1 | 16.7% | 7.43 µM | 4.86 µM | 2.99 µM | 3.44 µM | 
Clc1ccccc1OCCc1ccc(CN2CCN(c3ccccc3)CC2)cc1 |  | > 50 µM | > 50 µM | > 50 µM | 38.6 µM | 
N#Cc1ccc(OCCc2ccc(CN3CCN(c4ccccc4)CC3)cc2)c(F)c1 | 24.5% | > 50 µM | > 50 µM | > 50 µM | 0.77 µM | 
C[C@]12C=CC3=C4CCC(=O)C=C4CC[C@H]3[C@@H]1CC[C@@]2(C)O | inactive |  |  |  |  | 
COc1ccccc1N1CCN(CC(O)COc2cccc3ccccc23)CC1 (stereo unspecified) [NAFTOPIDIL] |  |  | > 50 µM |  |  | 
Fc1ccccc1OCCc1ccc(CN2CCN(c3ccccc3)CC2)cc1 |  | 17.8 µM | 19.7 µM | 48.8 µM | 7.21 µM | 
Cc1ccc(OCCc2ccc(CN3CCN(c4ccccc4)CC3)cc2)cc1C |  | 17.6 µM | 12.3 µM | 6.72 µM | 15.6 µM | 
CCOc1ccc(OCCc2ccc(CN3CCN(c4ccccc4)CC3)cc2)cc1 |  | > 50 µM | > 50 µM | > 50 µM | 14.2 µM | 
Cc1ccccc1OCCc1ccc(CN2CCN(c3ccccc3)CC2)cc1 |  | 34.9 µM | > 50 µM | 15.1 µM | 29.2 µM | 
